PMI act hi M6P = human PMI activators, high substrate, primary screen, biochemical, fluorescence intensity, near-saturating mannose 6-phosphate. Mannose-6-phosphate isomerase (Homo sapiens), P34949. coupled PMI enzyme assay, resazurin fluorescence, 20 min; hits give high values; 1 = untreated enzyme, 0 = substrate-free blank. activation factor at 20 µM. 0.34% of 190,000 active. AID 1216, 2008;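 active = activation factor of 2 or more at 20 µM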
Target sequence (P34949 whole entry, looked up): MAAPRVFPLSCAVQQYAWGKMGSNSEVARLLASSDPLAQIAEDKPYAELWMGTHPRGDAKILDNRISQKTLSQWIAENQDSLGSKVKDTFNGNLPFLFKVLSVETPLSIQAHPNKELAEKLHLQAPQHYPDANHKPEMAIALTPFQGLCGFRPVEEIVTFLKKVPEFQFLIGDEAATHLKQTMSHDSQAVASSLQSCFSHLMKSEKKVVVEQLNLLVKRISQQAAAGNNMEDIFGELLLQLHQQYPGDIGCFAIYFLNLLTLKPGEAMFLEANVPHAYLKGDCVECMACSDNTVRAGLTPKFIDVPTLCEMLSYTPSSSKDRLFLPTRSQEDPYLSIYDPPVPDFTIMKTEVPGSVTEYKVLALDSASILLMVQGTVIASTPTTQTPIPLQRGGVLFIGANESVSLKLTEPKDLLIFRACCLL
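Test system: Human PMI in coupled enzyme assay | Input: 15 ng/mL PMI | Medium: HEPES-buffered pH 7.4 with magnesium and detergent | Compound: One concentration, 20 µM, in 1% DMSO | Incubation: Enzyme reaction with compound 20 min at room temperature | Detection: Diaphorase-driven resazurin-to-resorufin fluorescence, excitation 544, emission 590 nm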
Diaphorase act = compounds boosting diaphorase resazurin reduction – biochemical, uHTS, resorufin fluorescence, counter-screen for diaphorase-coupled primary assays, primary screen; Diaphorase/resazurin coupled assay, 16 min; hits give high values; 1 = vehicle wells, 0 = NADH-free wells; activation factor at 20 µM; 0.005% of 190,000 active; AID 1229, 2008;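 active = diaphorase activity raised at least twofold by the compound at 20 µM; inactive = activation factor below 2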
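Material: Purified diaphorase enzyme from Clostridium kluyveri | Buffer or medium: 50 mM HEPES pH 7.4 with 4.542 mM MgCl2, 0.005% Tween 20 | Times: 16 min enzyme reaction, ambient temperature | Signal: Red resorufin fluorescence at 544/590 nm excitation/emission | Measure: Increased resorufin signal from activators or reducing compounds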
G6PDH CS = L. mesenteroides G6PDH inhibitors, counter-screen for G6PDH-coupled screening assays, biochemical, Leuconostoc mesenteroides enzyme | Purified L. mesenteroides G6PDH, diaphorase/resazurin coupled fluorescence, 45 min | inhibition, % at 5 µM | 0.12% of 200,000 active; in the data active = inhibition above about 50%
Diaphorase inh = diaphorase inhibitors and chemical oxidizers, primary screen, counter-screen for diaphorase-coupled primary assays, biochemical, uHTS, resorufin fluorescence; diaphorase resazurin-to-resorufin fluorescence, NADH, 16 min; bacterial (C. kluyveri) enzyme, not human; inhibition, % at 20 µM; 0.69% of 190,000 active; AID 1217, 2008;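 active = primary screen inhibition at 20 µM above a set limit, cut at about 50% in these data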;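 also: plate controls were DMSO with full reaction for no effect and wells lacking NADH for full effect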
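Test system: Clostridium kluyveri diaphorase enzyme / Quantity: diaphorase at 0.14 U/mL in enzyme working solution / Incubation: 16-min room-temperature incubation before reading / Benchmarks: NADH-free wells as positive control, DMSO-only neutral wells / Signal: resorufin fluorescence 544/590 nm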
PMI act = activators of human PMI, primary screen, biochemical, fluorescence intensity, near-Km mannose 6-phosphate | activation factor at 20 µM | purified human PMI, coupled resazurin fluorescence, 20 min; hits give high values; 1 = vehicle control, 0 substrate-free wells | 0.005% of 190,000 active | AID 1214, 2008 | Mannose-6-phosphate isomerase (Homo sapiens), P34949;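 active = activation factor of 2 or more at 20 µM, relative to plate controls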
Active calls of the source: *. An excerpt weighted towards active compounds, which were near 1.1% of everything screened.

SMILES	PMI act hi M6P	Diaphorase act	G6PDH CS	Diaphorase inh	PMI act
O=C(CC(C(=O)O)c1c[nH]c2ccccc12)c1ccccc1 (stereo not drawn)	1	0.2	6	78*	0.9
S=C(N=Nc1ccccc1)NNc1ccccc1	2.7*	0.9	1	12	1.8
CC(C)Sc1n[nH]c2nc3c(c(=O)n12)C1(CCCC1)Cc1ccccc1-3	1.3	0.9	-3	10	1.1
N=c1c(S(=O)(=O)c2ccccc2)cc2c(=O)n3ccccc3nc2n1Cc1ccco1	1.2	0.5	0	51*	1.4
Cc1cc(N=Cc2c(O)n(-c3ccc(C)c(C)c3)c(=O)c3ccccc23)no1	1	0.8	4	22	0.8
Nc1cc(Cl)ccc1N1CCCCC1	0.8	0.8	11	20	0.9
COc1cc2c(cc1OC)CN(Cc1cc(=O)oc3cc(C)c(Cl)cc13)CC2	2.3*	0.9	-3	12	1.7
CC1CCC2(CC1)NC(=S)N(c1ccccc1)N2 (stereo not drawn)	2.2*	1	6	-2	1.9
CCCN(CCC)S(=O)(=O)c1ccc(C(=O)N2CCOCC2)cc1	0.9	0.9	0	11	1
COc1ccc(N2CCC(CNC(=S)Nc3cccc(OC)c3)C2)cc1 (stereo not drawn)	0.5	1	-10	0	0.7
CCOC(=O)C1CCN(Cc2ccc(O)c3ncccc23)CC1	0.3	0.3	50*	73*	0.3
c1coc(-c2nc3ccccc3nc2-c2ccco2)c1	0.7	0.2	21	80*	1.1
Cc1cc2c(s1)CCCCC(=O)N2	1	1	8	4	1
Cc1cc(=O)n(CCCO)c(O)c1C#N	0.6	0.8	21	24	0.9
CCC(CC)C(=O)Nc1cccc(/C(C)=N/NC(=O)c2ccccc2Cl)c1	0.9	0.8	18	16	0.9
CCOC(=O)c1cc2c(=O)n3ccccc3nc2n(Cc2ccco2)c1=NC(=O)c1ccc(OC)cc1	0.7	0.7	8	35	1.1
c1ccc2c3c([nH]c2c1)-c1[nH]ncc1CC3	0.6	0.4	17	64*	0.5
CCOC(=O)c1c(C)[nH]c(-c2csc(N)n2)c1C	2*	0.9	-3	11	1.5
Nc1c(N2CCCC2)cc(Cl)c2nonc12	0.4	0.4	57*	62*	0.5
Cc1ccc2[nH]c(=O)c3cc(C(=O)N4CCN(C(=O)c5ccco5)CC4)sc3c2c1	0.9	0.4	-6	60*	0.9
Cc1ccsc1C1Nc2ccc3ncccc3c2C2=C1C(=O)CC(C)(C)C2 (stereo not drawn)	0.5	0.5	14	53*	0.7
COc1ccc(/C=C(\C#N)C(=O)OCCNC(=O)c2ccncc2)cc1	1.1	0.9	4	14	0.3
Cc1cc(=O)[nH]c(N=N/C(=N/Nc2ccc(O)cc2)c2ccccc2)n1	2.3*	1	18	-1	1.9
CN(C)/C=C1\Oc2ccc3ccccc3c2C1=O	0.2	0.3	34	70*	0.1
Cc1ccc(O)c(CNc2cccc3cccnc23)c1	0.4	0.6	17	39	0.7
SMILES	PMI act hi M6P	Diaphorase act	G6PDH CS	Diaphorase inh	PMI act
CCOC(=O)c1csc(N)n1	1	1	3	4	1
COc1cc2c(cc1OC)CN(Cc1cc(OC)c(O)c(OC)c1)CC2	0.3	0.7	53*	26	0.8
O=C(CNc1ccc2ccccc2c1)N/N=C/c1ccc(C(=O)O)cc1	0.3	0.4	5	59*	0.6
Oc1ccc(/C=N/Nc2cc(N3CCCC3)nc(N3CCCC3)n2)cc1O	0.4	0.4	49	62*	0.4
O=C(O)CCCn1c(=S)[nH]c2c(sc3ccc([N+](=O)[O-])cc32)c1=O	1.1	0.2	-4	84*	1
O=C1CCN(C(=O)Nc2cccc(Cl)c2)N1	1.5	0.9	11	6	1.2
O=C(Nc1ccccc1)Nc1ccc(F)cc1F	1	0.9	3	7	0.9
COn1c(C)c(C(C)=O)c2c3nonc3ccc21	0.4	0.5	42	53*	0.5
Cc1cc(C(=O)N=Nc2c(O)n(C(C)C)c3ccccc23)n[nH]1	0.7	0.5	4	54*	0.8
O=C(O)c1ccccc1C(=O)NNc1ccc(Cl)cc1	2.4*	1	2	4	1.6
COC(=O)N/N=C\c1c(C)[nH]n(-c2ccccc2)c1=O	0.7	0.8	16	25	0.8
COc1ccccc1N1CCN(/N=C/c2ccc(O)c(O)c2)CC1	0.6	0.3	38	70*	0.3
Cc1oc2c(O)c(O)ccc2c(=O)c1-c1cnn(-c2ccccc2)c1	0.6	0.3	15	70*	0.2
O=C(c1cc2nc(-c3ccco3)cc(C(F)(F)F)n2n1)N1CCN(Cc2ccccc2)CC1	0.9	0.9	1	13	0.8
CC(C)(C)C(=O)Nc1nnc(SCC(=O)NCc2ccco2)s1	1	0.8	-1	19	0.9
O=c1c2sc3ccccc3c2[nH]c(=S)n1CCN1CCOCC1	0.9	0.4	0	56*	0.8
CCSc1oc(-c2cccs2)nc1S(=O)(=O)c1ccccc1	2*	1	6	4	1.7
C=CCc1cc(/C=C/c2nc(O)c([N+](=O)[O-])c(=O)[nH]2)cc(OC)c1O	0.3	0.3	5	71*	0.8
CN1CCN(c2ccccc2NC(=O)COc2ccc(Br)cc2)CC1	1	0.9	-5	8	1
CCOC(=O)c1ccc(NC(=O)N2CCN(c3ccccc3OC)CC2)cc1	0.9	0.9	22	11	0.9
